Screening results deposited in PubChem by several laboratories.
PRMT1 FP inh = inhibitors of human PRMT1 | inhibition, % at 2.79 µM | AID 652257 | recombinant PRMT1, activity-based probe fluorescence polarization | actives 1.3% (n = 370,000);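 active = inhibition above about 21% made by adding two undisclosed values, limit read from the data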
mABHD4 FP = inhibits mouse alpha/beta hydrolase domain 4. Q8VD66. inhibition, % at 8.92 µM. actives 0.54% (n = 370,000). purified mABHD4, FP-Rh probe fluorescence polarization;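 active = inhibition exceeding the mean over every tested compound plus 3 SD, cut at about 30% in these data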;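 note: 0% = plate median of compound wells and 100% = S159A mutant with DMSO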
Target sequence (Q8VD66 whole entry, looked up, the tested form may be a part): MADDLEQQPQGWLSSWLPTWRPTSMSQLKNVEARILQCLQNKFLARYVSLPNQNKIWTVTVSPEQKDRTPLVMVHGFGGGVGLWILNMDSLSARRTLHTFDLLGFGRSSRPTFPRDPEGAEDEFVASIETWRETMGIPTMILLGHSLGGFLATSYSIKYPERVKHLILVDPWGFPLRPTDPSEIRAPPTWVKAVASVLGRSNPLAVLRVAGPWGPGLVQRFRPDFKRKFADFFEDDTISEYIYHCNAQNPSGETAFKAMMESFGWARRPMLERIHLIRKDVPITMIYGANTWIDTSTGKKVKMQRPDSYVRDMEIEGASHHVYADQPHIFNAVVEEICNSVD
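assay system = mABHD4 protein | compound dosing = single nominal dose of 8.92 µM, 0.89% DMSO final | read-out basis = percent inhibition of probe binding, normalized to plate controls | schedule = Enzyme–compound pre-incubation 45 min, then probe 60 min, both 25 °C | detection = fluorescence polarization, excitation 525 nm, emission 598 nm, BODIPY TMR filters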
HTRA1 inhibitor = inhibitors of human serine peptidase HTRA1; Q92743; recombinant HTRA1, FP-rhodamine activity-based probe, fluorescence polarization; inhibition, % at 5.96 µM; actives 0.5% (n = 340,000); AID 504803; in the data active = inhibition above about 36%;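 note: 0% = enzyme with DMSO and 100% = wells lacking enzyme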
JMJD2C inh = blocks human GASC-1 demethylase activity. Q9H3R0. GST-JMJD2C(1-420) H3K9me3 demethylation, DELFIA europium. inhibition, % at 2.35 µM. actives 0.069% (n = 330,000). AID 2099;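 active = more than half of a compound's replicate wells show inhibition beyond 50%, single wells judged on their own value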;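 note: signal counts dimethyl H3K9 product captured on neutravidin plate; 0% = median of DMSO wells and 100% = 0.3 times that DMSO median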
SIAE inh = blocks human sialic acid acetylesterase; SIAE FP-Rh probe binding, fluorescence polarization; actives 0.69% (n = 370,000); Q9HAT2; inhibition, % at 9.66 µM;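 active = inhibition above a cutoff: mean of compounds within the control limits plus 3 SD of those, cut at about 17% in these data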;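 note: 0% = plate median of compound wells and 100% = probe without SIAE protein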
PRMT1 confirm = confirmation of human PRMT1 inhibitors | recombinant His-PRMT1, activity-based probe fluorescence polarization | actives 42% (n = 3,300) | shares compounds with PRMT1 FP inh | inhibition, % at 2.79 µM;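 active = mean inhibition across replicates above the hit cutoff derived for the earlier primary screen, cut at about 22% in these data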
An asterisk follows results filed as active; . = no result shown. Hits are enriched below; roughly 2.4% of the tested compounds scored in any of these assays.

SMILES	PRMT1 FP inh	mABHD4 FP	HTRA1 inhibitor	JMJD2C inh	SIAE inh	PRMT1 confirm
Cc1ccc(NC(=O)CC2SC3=NCCN3C2=O)cc1 (stereo not drawn)	94.1*	-5.1	-3.8	2.4	2.2	8.8
O=C(CNC(=O)c1cccc([N+](=O)[O-])c1)OCCCC(=O)c1ccc(F)cc1	2.3	1.1	-4.0	0.8	2.6	.
CC(=O)c1ccc2c(c1)C1C=CCC1C(c1cc3c(cc1Br)OCO3)N2 (stereo not drawn)	-1.5	-5.2	-27.8	-5.7	-2.6	.
COC(=O)[C@@]12CCCCC3=C1N(CCC3)C(=O)[C@H]2CC(=O)NCCCCc1ccccc1	0.5	2.2	.	.	6.8	.
CSCCCNC(=O)C1CCN(S(=O)(=O)c2ccc3[nH]c(=O)oc3c2)CC1	7.5	3.6	.	.	8.3	.
COc1ccc(NC(=O)/C=C/C(=O)O)c([N+](=O)[O-])c1	42.6*	6.1	2.1	-16.6	4.1	0.8
CC(C)(C)c1ccc(CC(=O)N2CCC2(C)C(=O)NCc2cccc3ccccc23)cc1 (stereo not drawn)	-1.5	-15.5	.	.	-8.6	.
Cc1sc2nc(SCC(=O)Nc3cccc(S(N)(=O)=O)c3)[nH]c(=O)c2c1C	26.6*	-0.1	-2.0	-2.2	9.2	1.4
Cc1[nH]c2ccccc2c1/C=N/n1cnnc1	-3.2	-5.5	-1.3	1.3	5.5	.
CC(=O)Nc1c(O)nc(SCC(=O)Nc2cccc(C)c2)[nH]c1=O	53.7*	8.6	-1.5	56.1	2.7	2.7
COc1ccccc1NS(=O)(=O)c1cc(NC(=O)c2sccc2C)ccc1N1CCCC1	66.3*	-18.6	-18.2	2.7	-8.1	83.5*
N#CCN1CCC(c2cc(-c3ccco3)n[nH]2)CC1	57.0*	1.5	.	42.8	-3.4	3.0
COc1ccc(NC(=O)Nc2ccc(OCc3ccccc3)cc2)cn1	25.7*	7.8	-3.2	-6.3	5.1	11.5
Cc1cc(NC(=O)/C=C\C(=O)O)c([N+](=O)[O-])cc1C	46.7*	-9.4	5.6	5.4	-5.4	2.9
O=C(CCNc1ccc(Br)cc1)c1cccc([N+](=O)[O-])c1	28.3*	-3.3	0.2	-5.2	2.0	23.1*
CCCC[n+]1c(C)sc2cc(OC)ccc21	30.2*	3.7	-5.0	2.3	3.8	6.3
Cc1cc(C)n2nc(N)c(N=Nc3cccc(Cl)c3)c2n1	57.8*	-2.5	0.1	20.3	-5.7	0.3
N#Cc1nccnc1S(=O)(=O)c1cccs1	84.2*	2.6	.	8.5	-4.0	82.3*
Cc1ccc(N2C(=O)C3C4C=CC(CNC(=S)N5CCN(c6cccc(C)c6)C(C)C5)(O4)C3C2=O)cc1 (stereo not drawn)	36.9*	1.0	8.1	2.3	2.6	31.9*
COc1ccc(NC(=O)C(CCCCNC(=O)OC(C)(C)C)NC2(C(=O)NCCc3c[nH]c4ccccc34)CCCCC2)cc1 (stereo not drawn)	0.3	-7.6	.	.	7.7	.
C=CCOC(=O)Nc1nc(CCNC(=O)OC(C)(C)C)c(C(=O)OC)s1	2.7	1.8	.	.	-2.2	.
Cc1ccc2nc(N3C(=O)C(O)=C(C(=O)c4ccco4)C3c3cccs3)sc2c1 (stereo not drawn)	34.5*	11.0	-32.3	-7.3	-0.4	11.7
CN=c1scc(C)n1/N=C/c1ccc(O)cc1	3.5	-5.3	8.6	.	4.1	.
COC(=O)c1cc(NCc2c(F)cccc2Cl)ccc1N1CCOCC1	6.8	-6.5	0.3	2.6	-4.2	.
CC(=O)/C(=N/Nc1ccc(C)cc1)Sc1nnc(CCc2ccccc2)n1-c1ccccc1	-1.6	8.7	-0.6	14.4	-0.6	.
SMILES	PRMT1 FP inh	mABHD4 FP	HTRA1 inhibitor	JMJD2C inh	SIAE inh	PRMT1 confirm
Cc1cccc2sc(NNC(=O)c3ccc4c(c3)OCCO4)nc12	28.5*	19.7	20.3	-4.7	-1.6	-3.4
CCn1c2ccccc2c2cc(C=Nn3c(-c4ccccn4)n[nH]c3=S)ccc21	3.3	-4.3	.	.	3.8	.
Cc1ccc(Nc2n[nH]c(=S)s2)c(C)c1	35.4*	7.7	-4.1	.	8.7	35.8*
O=C(O)CN1C(=O)C=CC1=O	63.6*	2.1	3.1	.	1.1	74.7*
Cc1cc(-c2ccco2)n(CC(=O)NCCCc2ccccc2)n1	47.0*	-7.8	-8.8	-7.7	-2.5	1.0
Oc1ccc2ccccc2c1CN1CCOCC1	20.8	5.3	11.0	-1.6	-6.5	.
